pKi: −log10 of the molar value.
Experiments:
[1] = Inhibition of Cryptococcus neoformans beta-carbonic anhydrase incubated for 15 mins prior to testing by stopped-flow CO2 hydration assay
Procedure, shortened: (§1)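 CO2 was 1.7–17 mM. Initial rates were taken from at least six traces of the first 5–10% of reaction over 10–100 s, with uncatalysed rates subtracted. Inhibitor dilutions were in water down to 0.01 nM, preincubated with enzyme 15 min at room temperature.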

[2] = Inhibition of Brucella suis beta-carbonic anhydrase 1 incubated for 15 mins prior to testing by stopped-flow CO2 hydration assay
Procedure, shortened: (§2)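 Stopped-flow CO2 hydration; 0.2 mM phenol red read at 557 nm in 10 mM Hepes pH 7.4, 10 mM Tris-HCl, 0.1 M NaSO4; CO2 1.7–17 mM. Inhibitor (10 mM water stock, diluted down to 0.01 nM) preincubated with enzyme 15 min at room temperature. Initial rates from at least six traces of the first 5–10% of reaction, over 10–100 s, with uncatalysed rates subtracted.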

[3] = Inhibition of Brucella suis beta-carbonic anhydrase 2 incubated for 15 mins prior to testing by stopped-flow CO2 hydration assay; procedure, shortened: as §2
[4] = Inhibition of Leishmania donovani chagasi beta-carbonic anhydrase incubated for 15 mins prior to testing by stopped-flow CO2 hydration assay; procedure, shortened: as §1
[5] = Selectivity ratio of Ki for human alpha-carbonic anhydrase 1 to Ki for Cryptococcus neoformans beta-carbonic anhydrase
Procedure, shortened: (§3)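 Ki ratio, human CA isoform Ki divided by pathogen β-CA Ki, used as an index of selectivity for the pathogen enzyme over the human enzyme.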

[6] = Selectivity ratio of Ki for human alpha-carbonic anhydrase 1 to Ki for Brucella suis beta-carbonic anhydrase 1
[7] = Selectivity ratio of Ki for human alpha-carbonic anhydrase 1 to Ki for Brucella suis beta-carbonic anhydrase 2
[8] = Selectivity ratio of Ki for human alpha-carbonic anhydrase 1 to Ki for Leishmania donovani chagasi beta-carbonic anhydrase; procedure, shortened: as §3
[9] = Selectivity ratio of Ki for human alpha-carbonic anhydrase 2 to Ki for Cryptococcus neoformans beta-carbonic anhydrase; procedure, shortened: as §3
[10] = Selectivity ratio of Ki for human alpha-carbonic anhydrase 2 to Ki for Brucella suis beta-carbonic anhydrase 1
[11] = Selectivity ratio of Ki for human alpha-carbonic anhydrase 2 to Ki for Brucella suis beta-carbonic anhydrase 2
[12] = Selectivity ratio of Ki for human alpha-carbonic anhydrase 2 to Ki for Leishmania donovani chagasi beta-carbonic anhydrase; procedure, shortened: as §3
Brucella suis [13] = test: Potency index, ratio of acetazolamide Ki to compound Ki for Brucella suis beta-carbonic anhydrase 2
Brucella suis [14] = test: Potency index, ratio of benzolamide Ki to compound Ki for Brucella suis beta-carbonic anhydrase 2
Brucella suis [15] = test: Potency index, ratio of dichlorphenamide Ki to compound Ki for Brucella suis beta-carbonic anhydrase 2
Brucella suis [16] = test: Potency index, ratio of acetazolamide Ki to compound Ki for Brucella suis beta-carbonic anhydrase 1
Brucella suis [17] = test: Potency index, ratio of benzolamide Ki to compound Ki for Brucella suis beta-carbonic anhydrase 1
Brucella suis [18] = test: Potency index, ratio of dichlorphenamide Ki to compound Ki for Brucella suis beta-carbonic anhydrase 1

## NS(=O)(=O)c1ccc(/N=C/c2ccc(-c3ccccc3)cc2)c(F)c1
[1]
  pKi: 8.02
[2]
  pKi: 6.28
[3]
  pKi: 6.79
[4]
  pKi: 6.81
[5]
  Ratio Ki: 159
[6]
  Ratio Ki: 2.9
[7]
  Ratio Ki: 9.4
[8]
  Ratio Ki: 9.7
[9]
  Ratio Ki: 52.4
[10]
  Ratio Ki: 1
[11]
  Ratio Ki: 3.1
[12]
  Ratio Ki: 3.2
Brucella suis [13]
  Ratio Ki: 2

## COc1ccc(/C=N/CCc2ccc(S(N)(=O)=O)cc2)c(O)c1
[1]
  pKi: 7.77
[2]
  pKi: 6.96
[3]
  pKi: 7.66
[4]
  pKi: 6.72
[5]
  Ratio Ki: 258
[6]
  Ratio Ki: 40.2
[7]
  Ratio Ki: 201
[8]
  Ratio Ki: 23.2
[9]
  Ratio Ki: 40.9
[10]
  Ratio Ki: 6.4
[11]
  Ratio Ki: 31.8
[12]
  Ratio Ki: 3.7
Brucella suis [13]
  Ratio Ki: 10
Brucella suis [14]
  Ratio Ki: 10
Brucella suis [15]
  Ratio Ki: 10

## CSc1ccc(/C=N/CCc2ccc(S(N)(=O)=O)cc2)cc1
[1]
  pKi: 7.66
[2]
  pKi: 7.10
[3]
  pKi: 7.54
[4]
  pKi: 6.66
[5]
  Ratio Ki: 135
[6]
  Ratio Ki: 37
[7]
  Ratio Ki: 102
[8]
  Ratio Ki: 13.6
[9]
  Ratio Ki: 32.5
[10]
  Ratio Ki: 8.9
[11]
  Ratio Ki: 24.7
[12]
  Ratio Ki: 3.3
Brucella suis [13]
  Ratio Ki: 10
Brucella suis [14]
  Ratio Ki: 10
Brucella suis [15]
  Ratio Ki: 10

## NS(=O)(=O)c1ccc(CC/N=C/c2ccc(Br)cc2O)cc1
[1]
  pKi: 7.65
[2]
  pKi: 6.12
[3]
  pKi: 7.50
[4]
  pKi: 5.70
[5]
  Ratio Ki: 190
[6]
  Ratio Ki: 5.6
[7]
  Ratio Ki: 132
[8]
  Ratio Ki: 2.1
[9]
  Ratio Ki: 29.9
[10]
  Ratio Ki: 0.9
[11]
  Ratio Ki: 20.8
[12]
  Ratio Ki: 0.3
Brucella suis [13]
  Ratio Ki: 10
Brucella suis [14]
  Ratio Ki: 10
Brucella suis [15]
  Ratio Ki: 10

## NS(=O)(=O)c1ccc(CC/N=C/c2cccc(Br)c2O)cc1
[1]
  pKi: 7.80
[2]
  pKi: 7.35
[3]
  pKi: 7.61
[4]
  pKi: 5.90
[5]
  Ratio Ki: 340
[6]
  Ratio Ki: 118
[7]
  Ratio Ki: 220
[8]
  Ratio Ki: 4.2
[9]
  Ratio Ki: > 637
[10]
  Ratio Ki: > 222
[11]
  Ratio Ki: > 412
[12]
  Ratio Ki: > 7.9
Brucella suis [13]
  Ratio Ki: 10
Brucella suis [14]
  Ratio Ki: 10
Brucella suis [15]
  Ratio Ki: 10

## NS(=O)(=O)c1ccc(CC/N=C/c2ccc(-c3ccccc3)cc2)cc1
[1]
  pKi: 8.84
[2]
  pKi: 7.22
[3]
  pKi: 7.82
[4]
  pKi: 6.27
[5]
  Ratio Ki: 4860
[6]
  Ratio Ki: 117
[7]
  Ratio Ki: 465
[8]
  Ratio Ki: 12.9
[9]
  Ratio Ki: 487
[10]
  Ratio Ki: 11.7
[11]
  Ratio Ki: 46.5
[12]
  Ratio Ki: 1.3
Brucella suis [13]
  Ratio Ki: 10
Brucella suis [14]
  Ratio Ki: 10
Brucella suis [15]
  Ratio Ki: 10

## NS(=O)(=O)c1ccc(CC/N=C/c2c(F)c(F)cc(F)c2F)cc1
[1]
  pKi: 8.65
[2]
  pKi: 7.53
[3]
  pKi: 8.59
[4]
  pKi: 6.97
[5]
  Ratio Ki: 1160
[6]
  Ratio Ki: 90.1
[7]
  Ratio Ki: 1030
[8]
  Ratio Ki: 24.5
[9]
  Ratio Ki: 288
[10]
  Ratio Ki: 22.3
[11]
  Ratio Ki: 255
[12]
  Ratio Ki: 6.1
Brucella suis [16]
  Ratio Ki: 2
Brucella suis [17]
  Ratio Ki: 2
Brucella suis [18]
  Ratio Ki: 2
Brucella suis [13]
  Ratio Ki: 100
Brucella suis [14]
  Ratio Ki: 100
Brucella suis [15]
  Ratio Ki: 100

## NS(=O)(=O)c1ccc(CC/N=C/c2c[nH]c3ccc(Br)cc23)cc1
[1]
  pKi: 9.02
[2]
  pKi: 7.60
[3]
  pKi: 8.61
[4]
  pKi: 5.69
[5]
  Ratio Ki: 1840
[6]
  Ratio Ki: 70.2
[7]
  Ratio Ki: 714
[8]
  Ratio Ki: 0.9
[9]
  Ratio Ki: 627
[10]
  Ratio Ki: 23.9
[11]
  Ratio Ki: 243
[12]
  Ratio Ki: 0.3
Brucella suis [16]
  Ratio Ki: 2
Brucella suis [17]
  Ratio Ki: 2
Brucella suis [18]
  Ratio Ki: 2
Brucella suis [13]
  Ratio Ki: 100
Brucella suis [14]
  Ratio Ki: 100
Brucella suis [15]
  Ratio Ki: 100

## NS(=O)(=O)c1ccc(CC/N=C/c2ccc(S(=O)(=O)O)o2)cc1
[1]
  pKi: 7.92
[2]
  pKi: 6.17
[3]
  pKi: 7.59
[4]
  pKi: 5.84
[5]
  Ratio Ki: 236
[6]
  Ratio Ki: 4.2
[7]
  Ratio Ki: 111
[8]
  Ratio Ki: 2
[9]
  Ratio Ki: 38.5
[10]
  Ratio Ki: 0.7
[11]
  Ratio Ki: 18.1
[12]
  Ratio Ki: 0.3
Brucella suis [13]
  Ratio Ki: 10
Brucella suis [14]
  Ratio Ki: 10
Brucella suis [15]
  Ratio Ki: 10

## NS(=O)(=O)c1ccc(/N=C/c2ccccc2)c(F)c1
[1]
  pKi: 9.25
[2]
  pKi: 7.94
[3]
  pKi: 8.64
[4]
  pKi: < 5.60
[5]
  Ratio Ki: 891
[6]
  Ratio Ki: 43.2
[7]
  Ratio Ki: 216
[8]
  Ratio Ki: < 0.2
[9]
  Ratio Ki: 1270
[10]
  Ratio Ki: 61.5
[11]
  Ratio Ki: 307
[12]
  Ratio Ki: 0.3
Brucella suis [16]
  Ratio Ki: 2
Brucella suis [17]
  Ratio Ki: 2
Brucella suis [18]
  Ratio Ki: 2
Brucella suis [13]
  Ratio Ki: 100
Brucella suis [14]
  Ratio Ki: 100
Brucella suis [15]
  Ratio Ki: 100

## NS(=O)(=O)c1ccc(/N=C/c2ccc(Br)cc2O)cc1
[1]
  pKi: 7.77
[2]
  pKi: 6.20
[3]
  pKi: 7.63
[4]
  pKi: < 5.60
[5]
  Ratio Ki: 256
[6]
  Ratio Ki: 6.9
[7]
  Ratio Ki: 183
[8]
  Ratio Ki: < 1.7
[9]
  Ratio Ki: 41.9
[10]
  Ratio Ki: 1.1
[11]
  Ratio Ki: 29.9
[12]
  Ratio Ki: < 0.3
Brucella suis [13]
  Ratio Ki: 10
Brucella suis [14]
  Ratio Ki: 10
Brucella suis [15]
  Ratio Ki: 10

## COc1cc([N+](=O)[O-])ccc1/C=N/CCc1ccc(S(N)(=O)=O)cc1
[1]
  pKi: 7.67
[2]
  pKi: 6.48
[3]
  pKi: 6.79
[4]
  pKi: 5.71
[5]
  Ratio Ki: 10.1
[6]
  Ratio Ki: 0.7
[7]
  Ratio Ki: 1.3
[8]
  Ratio Ki: 0.1
[9]
  Ratio Ki: 7.9
[10]
  Ratio Ki: 0.5
[11]
  Ratio Ki: 1
[12]
  Ratio Ki: 0.09
Brucella suis [13]
  Ratio Ki: 2

## NS(=O)(=O)c1ccc(CC/N=C/c2ccc(-c3ccccn3)cc2)cc1
[1]
  pKi: 7.72
[2]
  pKi: 6.28
[3]
  pKi: 7.61
[4]
  pKi: 5.91
[5]
  Ratio Ki: 69.9
[6]
  Ratio Ki: 2.5
[7]
  Ratio Ki: 54.2
[8]
  Ratio Ki: 1.1
[9]
  Ratio Ki: 20.9
[10]
  Ratio Ki: 0.8
[11]
  Ratio Ki: 16.3
[12]
  Ratio Ki: 0.3
Brucella suis [13]
  Ratio Ki: 10
Brucella suis [14]
  Ratio Ki: 10
Brucella suis [15]
  Ratio Ki: 10

## NS(=O)(=O)c1ccc(/N=C/c2csc3ccccc23)cc1
[1]
  pKi: 7.78
[2]
  pKi: 5.99
[3]
  pKi: 6.68
[4]
  pKi: 5.85
[5]
  Ratio Ki: 183
[6]
  Ratio Ki: 3
[7]
  Ratio Ki: 14.8
[8]
  Ratio Ki: 2.1
[9]
  Ratio Ki: 39.8
[10]
  Ratio Ki: 0.6
[11]
  Ratio Ki: 3.2
[12]
  Ratio Ki: 0.5

## N#Cc1ccc(/C=N/CCc2ccc(S(N)(=O)=O)cc2)cc1
[1]
  pKi: 7.69
[2]
  pKi: 7.07
[3]
  pKi: 8.48
[4]
  pKi: 5.85
[5]
  Ratio Ki: 106
[6]
  Ratio Ki: 25.7
[7]
  Ratio Ki: 662
[8]
  Ratio Ki: 1.6
[9]
  Ratio Ki: 34.6
[10]
  Ratio Ki: 8.4
[11]
  Ratio Ki: 215
[12]
  Ratio Ki: 0.5
Brucella suis [13]
  Ratio Ki: 100
Brucella suis [14]
  Ratio Ki: 100
Brucella suis [15]
  Ratio Ki: 100

## NS(=O)(=O)c1ccc(/N=C/c2ccco2)c(F)c1
[1]
  pKi: 7.93
[2]
  pKi: 6.51
[3]
  pKi: 6.79
[4]
  pKi: 6.77
[5]
  Ratio Ki: 21.3
[6]
  Ratio Ki: 0.8
[7]
  Ratio Ki: 1.5
[8]
  Ratio Ki: 1.5
[9]
  Ratio Ki: 5.5
[10]
  Ratio Ki: 0.2
[11]
  Ratio Ki: 0.4
[12]
  Ratio Ki: 0.4
Brucella suis [13]
  Ratio Ki: 2

## NS(=O)(=O)c1ccc(/N=C/c2ccc(-c3ccccn3)cc2)cc1
[1]
  pKi: 7.66
[2]
  pKi: 6.03
[3]
  pKi: 6.59
[4]
  pKi: 5.90
[5]
  Ratio Ki: 202
[6]
  Ratio Ki: 4.6
[7]
  Ratio Ki: 17.1
[8]
  Ratio Ki: 3.5
[9]
  Ratio Ki: 31.4
[10]
  Ratio Ki: 0.7
[11]
  Ratio Ki: 2.7
[12]
  Ratio Ki: 0.5
